{"source": "ChEMBL document CHEMBL1133116", "about": "“Synthesis and evaluation of 17-aliphatic heterocycle-substituted steroidal inhibitors of 17alpha-hydroxylase/C17-20-lyase (P450 17)” (J Med Chem, 2000)", "key": {"[1]": {"target": "T1, Steroid 17-alpha-hydroxylase/17,20 lyase (Rattus norvegicus, UniProt P11715)", "T1 sequence (P11715 whole entry)": "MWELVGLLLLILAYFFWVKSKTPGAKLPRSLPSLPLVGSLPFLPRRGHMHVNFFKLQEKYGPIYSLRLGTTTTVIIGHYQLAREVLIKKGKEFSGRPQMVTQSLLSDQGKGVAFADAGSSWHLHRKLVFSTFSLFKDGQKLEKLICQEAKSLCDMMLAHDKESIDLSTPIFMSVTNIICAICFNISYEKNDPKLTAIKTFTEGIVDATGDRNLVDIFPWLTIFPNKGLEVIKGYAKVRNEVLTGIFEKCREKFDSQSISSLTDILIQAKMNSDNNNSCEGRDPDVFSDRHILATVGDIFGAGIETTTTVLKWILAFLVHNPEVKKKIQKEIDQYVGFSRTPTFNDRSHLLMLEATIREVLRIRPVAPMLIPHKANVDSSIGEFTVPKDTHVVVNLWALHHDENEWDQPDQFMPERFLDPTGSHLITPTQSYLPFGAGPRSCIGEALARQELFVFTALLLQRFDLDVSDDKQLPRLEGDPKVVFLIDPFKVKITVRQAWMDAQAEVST", "assay": "Inhibition of Cytochrome P450 17 from rat testicular microsomes at 125 uM; n.i. means no inhibition; call rule not given here", "outline": "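Rat testicular microsomes as P450 17 source, with progesterone substrate at 25 µM. […] Products were quantified by reverse-phase HPLC with UV detection. Values are means of at least two experiments.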"}, "[2]": {"target": "T2, Steroid 17-alpha-hydroxylase/17,20 lyase (Homo sapiens, UniProt P05093)", "T2 sequence (P05093 whole entry)": "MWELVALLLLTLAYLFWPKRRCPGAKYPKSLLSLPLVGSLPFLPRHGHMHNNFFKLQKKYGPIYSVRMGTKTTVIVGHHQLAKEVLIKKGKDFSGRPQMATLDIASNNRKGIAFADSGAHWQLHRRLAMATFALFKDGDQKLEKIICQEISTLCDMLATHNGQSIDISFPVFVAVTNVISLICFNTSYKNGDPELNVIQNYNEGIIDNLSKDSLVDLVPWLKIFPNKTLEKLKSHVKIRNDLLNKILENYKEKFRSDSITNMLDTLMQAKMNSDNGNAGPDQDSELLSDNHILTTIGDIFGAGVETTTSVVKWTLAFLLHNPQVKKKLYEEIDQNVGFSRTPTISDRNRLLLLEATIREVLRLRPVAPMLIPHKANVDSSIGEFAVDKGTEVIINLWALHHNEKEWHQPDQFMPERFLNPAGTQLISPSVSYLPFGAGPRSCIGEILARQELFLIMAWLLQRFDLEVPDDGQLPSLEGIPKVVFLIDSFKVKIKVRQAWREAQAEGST", "assay": "Inhibition of Cytochrome P450 17 from human testicular microsomes at 2.5 uM; n.i. means no inhibition", "outline": "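Human testicular microsomes as P450 17 source, with progesterone in large excess (25 µM) as substrate. Inhibitor was tested at 2.5 µM. The 16α- and 17α-hydroxyprogesterone products were quantified by reverse-phase HPLC with UV detection. No lyase products form with the human enzyme. Values are means of at least two experiments.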"}}, "data": [{"smiles": "COC1CC[C@@]2(C)C(=CC[C@H]3[C@@H]4CC[C@@H](C5CO5)[C@@]4(C)CC[C@@H]32)C1", "note": "(some centres not stated)", "values": [{"measurement": "IC50", "setting": "[1]", "result": "Not Active"}, {"measurement": "IC50", "setting": "[2]", "result": "Not Active"}]}]}
